CDK5 p35 inh – inhibitors of human CDK5/p35 kinase. AID 488839. Recombinant CDK5/p35, ADP-Glo luminescence, 60 min. actives 0.01% (n = 330,000). Q00535+Q15078. inhibition, % at 10 µM;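 active means highest replicate inhibition of at least 50% and at least 75% of replicates reaching 50%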
dFosB activator – enhances mouse delta FosB homodimer DNA binding; activation, % at 25 µM; actives 0.99% (n = 340,000); P13346; purified delta FosB, TAMRA-CDK5 oligo fluorescence polarization; percent of positive-control signal above neutral wells;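 active means mean activation above about 17%, with every replicate also reaching it, limit read from the data, passing the limit was not always enough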
PKA-R1A activ – activators of PKA-R1A complex | PKA-R1A dissociation, Cy5-IP20 fluorescence polarization; scaled: DMSO 0%, 113 µM cGMP 100% | activation, % at 11.4 µM | actives 0.083% (n = 340,000);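 active means percent activation above the mean of all tested compounds plus 3 SD, cut at about 19% in these data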;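 further: higher means more PKAc released from R1A so a rise in polarization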
SR-BI DiI-HDL act – SR-BI HDL lipid transfer activation; CHO ldlA[mSR-BI] cells, DiI-HDL uptake fluorescence, 3 h; 100 = double the neutral-control signal; activation, % at 12.5 µM; actives 0.096% (n = 320,000); AID 504775;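 active means mean replicate activation of at least 60% and every replicate at or above 60%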
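material = CHO ldlA[mSR-BI] cells | medium = Ham's F12 with 0.5% BSA, HEPES 25 mM, pH 7.4 | reagent = fluorescent DiI-HDL, 10 µg/mL final | compound dosing = single-point compound dose | incubation = 3 h, 37 °C | measured by = bottom-read fluorescence, 550/595 nm | measure = HDL uptake via cellular fluorescence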
SR-BI DiI inh – inhibitors of mouse SR-BI mediated HDL lipid uptake. Q61009. ldlA[mSR-BI] CHO cells, DiI-HDL uptake fluorescence, 3 h. inhibition, % at 12.5 µM. actives 0.96% (n = 320,000). AID 488896;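 active means mean replicate inhibition of at least 70% and a set share of replicates each scoring 70 or more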
Target sequence (Q61009 whole entry, looked up): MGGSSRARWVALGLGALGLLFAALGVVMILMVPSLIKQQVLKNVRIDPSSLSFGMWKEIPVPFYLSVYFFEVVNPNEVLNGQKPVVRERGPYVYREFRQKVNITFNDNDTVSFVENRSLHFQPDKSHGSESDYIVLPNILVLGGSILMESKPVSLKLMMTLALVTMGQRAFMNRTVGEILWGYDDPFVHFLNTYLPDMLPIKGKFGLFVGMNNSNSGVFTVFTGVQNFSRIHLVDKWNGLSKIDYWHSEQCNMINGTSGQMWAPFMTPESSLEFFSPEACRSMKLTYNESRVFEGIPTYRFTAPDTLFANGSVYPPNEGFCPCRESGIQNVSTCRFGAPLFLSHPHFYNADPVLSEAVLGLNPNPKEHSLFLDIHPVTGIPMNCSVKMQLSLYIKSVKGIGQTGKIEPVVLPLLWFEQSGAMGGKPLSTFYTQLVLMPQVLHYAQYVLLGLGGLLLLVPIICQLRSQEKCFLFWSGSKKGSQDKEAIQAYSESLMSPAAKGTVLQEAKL
PKA-R2B act – activates the human PKA-R2B holoenzyme complex | PKA-R2B holoenzyme dissociation, Cy5-IP20 fluorescence polarization; R2B truncated from residue 108, S112A mutant; 0% DMSO only, 100% 113 µM cGMP | activation, % at 11.4 µM | P22694+P31323 | actives 0.079% (n = 340,000);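 active means activation above a cutoff set at the mean over all compounds plus 3 SD, cut at about 18% in these data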;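 further: higher means more holoenzyme dissociation and a rise in polarization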
A number is an active result; - = inactive; . = no result shown. The list is not random: actives were taken first. Their share in the collection is about 2.1%.

SMILES | CDK5 p35 inh | dFosB activator | PKA-R1A activ | SR-BI DiI-HDL act | SR-BI DiI inh | PKA-R2B act
COc1c(/C=N/NC(=O)[C@H]2C[C@@H]2c2ccccc2)c(CCN(C)C(C)=O)cc2c1OCO2 | - | - | - | . | . | -
COc1ccccc1-c1cc(C(=O)Nc2sc3c(c2C#N)CCC(C)C3)c2ccccc2n1 (stereo not drawn) | - | - | - | - | 86 | -
Cc1sc(N/N=C/c2cccs2)nc1-c1ccccc1 | - | - | - | - | 73 | -
C[C@]12C[C@H](O)[C@H]3[C@@H](CCC4=CC(=O)CC[C@@]43C)[C@@H]1CC[C@@H]2C(=O)CO | - | - | - | 87 | - | -
COc1ccc(Nc2nnc(-c3ccc(C)cc3)c3ccccc23)cc1C(=O)N1CCCCC1 | - | - | - | - | 81 | -
N=c1n(CCN2CCOCC2)c2ccccc2n1CC(=O)c1cccc([N+](=O)[O-])c1 | - | - | - | - | 77 | -
COc1cc(NC(=O)c2cc([N+](=O)[O-])ccc2N2CCOCC2)ccc1NC(=O)c1ccco1 | - | - | - | - | 80 | -
NS(=O)(=O)c1ccc(CCNC(=O)CCNS(=O)(=O)c2ccccc2C(F)(F)F)cc1 | - | - | - | - | - | -
Cn1c(=O)c2c(nc(Oc3cccc(Br)c3)n2C)n(C)c1=O | - | - | - | - | - | -
CC(C)(C)OC(=O)N1CCC(NC(=O)c2nc[nH]c2C(=O)N2CCN(c3ccccc3)CC2)CC1 | - | - | - | - | - | -
CCOc1ccccc1N1CCN(C(=O)c2cn(CC3CCCCC3)nn2)CC1 | - | - | - | - | - | -
CCOC(=O)c1sc2nc(-c3ccco3)c3c(c2c1N)CC(C)(C)OC3 | - | - | - | - | 75 | -
COc1ccc(C(=O)C=CNNC(=O)c2ccc(Cl)cc2)cc1 | - | - | - | - | 95 | -
O=C(O)COc1ccccc1/C=N/NC(=O)c1cc(-c2ccc(Cl)cc2)nc2ccccc12 | - | - | - | . | . | -
NC(=O)c1ccsc1NC(=O)COC(=O)c1cc(=O)[nH]c2ccccc12 | - | - | - | - | - | -
COC(=O)C1=C(C(=O)OC)SC(=C2C(=S)C(C)(C)N(C(=O)C3CC3)c3ccccc32)S1 | - | - | - | - | 97 | -
c1ccc2c(OCCCN3CCCCCC3)cccc2c1 | - | - | - | - | - | -
O=C(CSc1nnc(-c2ccccc2O)n1Cc1ccccc1)NNC(=O)c1ccccc1O | - | - | - | - | 88 | -
CN(Cc1cccc(F)c1)C(=O)c1ccc(S(=O)(=O)N2CCOCC2)cc1 | - | - | - | - | - | -
CCOc1cc(/C=C/c2nc3ccccc3s2)ccc1OCC(=O)N1CCOCC1 | - | - | - | - | 78 | -
CCOc1ccc(CCNC(=O)Cn2nc(C)n3cccc3c2=O)cc1OCC | - | - | - | - | - | -
CC(=O)c1cccc(NC(=O)c2cccc(N3C(=O)c4ccccc4C3=O)c2)c1 | - | 31 | - | . | - | -
COc1c(/C=N/NC(=O)c2ccncc2)c(CCN(C)C(C)=O)cc2c1OCO2 | - | - | - | 145 | - | -
O=C(COc1ccc(S(=O)(=O)N2CCOCC2)cc1)NCCN1CCOCC1 | - | - | - | . | . | -
CCCn1c(SCC(=O)c2ccc3c(c2)NC(=O)CO3)nc2ccccc21 | - | - | - | - | - | -
SMILES | CDK5 p35 inh | dFosB activator | PKA-R1A activ | SR-BI DiI-HDL act | SR-BI DiI inh | PKA-R2B act
COc1ccc2c(c1)[nH]c1c(=O)n(/N=C/c3ccc(OC)c(COc4ccccn4)c3)cnc12 | - | - | - | - | - | -
COc1ccc(NC(=O)c2cc3ccccc3o2)cc1OC | - | - | - | - | - | -
COc1cc2c3nnc(-c4ccc(F)cc4)c-3cn(Cc3cccc(F)c3)c2cc1OC | - | 38 | - | - | - | -
Cc1ccc(C(=O)Nc2nnc(CC(=O)N/N=C/c3ccc(O)c(O)c3)s2)cc1 | - | - | - | - | - | -
COc1ccc(CNC(=O)C(=O)c2cn(CC(=O)N3CCOCC3)c3ccccc23)cc1 | - | - | - | - | - | -
COc1ccc2[nH]c(C(=O)N/N=C/c3ccc(O)cc3O)cc2c1 | - | - | - | - | 99 | -
COc1ccc(/C=C/C2=CC(C)(C)NC(=S)N2)cc1OC | - | - | - | - | 83 | -
COc1ccc(C(=O)N2CCCc3ccccc32)cc1OC | - | - | - | - | 83 | -
COC(=O)CSc1nc(C)cc(C)n1 | - | - | - | - | - | -
CCOc1cc(NC(=S)Nc2ccccc2)c(OCC)cc1NC(=O)c1ccc(OC)cc1 | - | - | - | - | 88.8 | -
O=c1nc2n(c3ncccc13)CCCCC2 | - | - | - | - | - | -
CN(C)c1cccc(Oc2nc3c(c(=O)n(C)c(=O)n3C)n2C)c1 | - | - | - | - | 89 | -
CCC(=O)NCc1csc(-c2cccs2)n1 | - | - | - | - | - | -
O=C(/C=C/c1cc[n+](CC(=O)c2ccc3cccc4c3c2CC4)cc1)c1ccc2cccc3c2c1CC3 | - | 147.2 | - | . | . | -
COc1cc(NS(=O)(=O)c2ccc3c(c2)C(C)(C)C(=O)N3C)cc(OC)c1 | - | - | - | - | - | -
NS(=O)(=O)c1ccc(NC(=O)c2cc(Cl)ccc2Cl)cc1 | - | - | - | - | - | -
COc1ccc(CNC(=O)Cn2cnc3c(NCc4ccccc4)ncnc32)cc1 | - | - | - | - | - | -
O=c1c2ccccc2nnn1-c1ccccc1 | - | - | - | 356 | - | -
CCCn1nc(C(=O)Nc2cc(OCC)c(N3CCOCC3)cc2OCC)c2ccccc2c1=O | - | - | - | - | - | -
CCC1CCCCN1CCCNC(=O)C1CCC(=O)N1Cc1ccc(C)cc1 (stereo not drawn) | - | 16 | - | - | - | -
CC1CCN(CC(O)COc2ccc(-c3ccccc3)cc2)CC1 (stereo not drawn) | - | - | - | - | - | -
COc1ccc(NC(=O)c2ccc3[nH]c(C)c(C)c3c2)c(OC)c1 | - | - | - | - | 109 | -
O=C(Nc1ccccc1)Nc1nnc(Cc2ccccc2F)s1 | - | - | - | - | - | -
COc1ccc(CCN2CC(C(=O)NCc3nc4ccccc4n3C)CCC2=O)cc1 (stereo not drawn) | - | - | - | - | - | -
